ChEMBL document CHEMBL4261484, “Design, synthesis and anticonvulsant-analgesic activity of new N-[(phenoxy)alkyl]- and N-[(phenoxy)ethoxyethyl]aminoalkanols” (Medchemcomm, 2017)

Columns and labels:
HepG2 = test: Cytotoxicity against human HepG2 cells assessed as effect on cell viability at 10 to 200 uM after 24 hrs by MTT assay; type: cell-based; conditions: hepg2, 24 h
In short: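 HepG2 cells grown in MEM with 10% FBS (37 °C, 5% CO2) and seeded at 1 × 10^4. After overnight culture, doxorubicin 10–200 μM for 24 h. MTT added for 3 h, crystals dissolved, OD 570 nm. Viability is % of control ± SEM, three independent experiments.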

Mus musculus [1] = test: Anticonvulsant activity in mouse assessed as protection against subcutaneous pentylenetetrazole-induced seizures at 50 mg/kg, ip measured for 30 mins post pentylenetetrazole challenge at 0.5 hrs after compound dosing relative to control; type: functional
Mus musculus [2] = test: Anticonvulsant activity in mouse assessed as protection against subcutaneous pentylenetetrazole-induced seizures by measuring latency time of tonic seizures at 100 mg/kg, ip measured for 30 mins post pentylenetetrazole challenge at 0.5 hrs after compound dosing (reference value: 562.8 to 614.9 secs); type: functional
Mus musculus [3] = test: Anticonvulsant activity in mouse assessed as protection against subcutaneous pentylenetetrazole-induced seizures at 100 mg/kg, ip measured for 30 mins post pentylenetetrazole challenge at 0.5 hrs after compound dosing relative to control; type: functional
[4] = Neurotoxicity in ip dosed mouse assessed as motor impairment measured after 15 mins by rotarod test; conditions: in vivo
Mus musculus [5] = test: Anticonvulsant activity in mouse assessed as current strength required to induce tonic hind-limb extension in 50% of the animals at 10 mg/kg, ip by maximal electroshock seizure threshold test (reference value: 6.05 to 8.13 mA); type: functional
Mus musculus [6] = test: Anticonvulsant activity in mouse assessed as increase in electroconvulsive threshold at 10 mg/kg, ip by maximal electroshock seizure threshold test relative to control; type: functional
Mus musculus [7] = test: Anticonvulsant activity in mouse assessed as increase in electroconvulsive threshold at 2.5 mg/kg, ip by maximal electroshock seizure threshold test relative to control; type: functional
Mus musculus [8] = test: Anticonvulsant activity in mouse assessed as current strength required to induce tonic hind-limb extension in 50% of the animals at 2.5 mg/kg, ip by maximal electroshock seizure threshold test (reference value: 6.05 to 8.13 mA); type: functional
[9] = Protection index, ratio of TD50 for neurotoxicity in ip dosed mouse by rotarod test to ED50 for anticonvulsant activity in mouse by maximal electroshock seizure test; type: toxicity, organism-based; conditions: in vivo, read-out: Ratio TD50/ED50
[10] = Neurotoxicity in ip dosed mouse assessed as motor impairment measured for one min by rotarod test; type: toxicity, organism-based; conditions: in vivo
In short: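 Mice trained on an accelerating rotarod, then tested at least 24 h later after ip pretreatment, on a rod turning at 10 rpm. Neurotoxicity was scored as failure to stay on the rod for one minute. Read-out is mice impaired over mice tested.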

COc1cccc2c1C(=O)c1c(O)c3c(c(O)c1C2=O)C[C@@](O)(C(=O)CO)C[C@@H]3O[C@H]1C[C@H](N)[C@H](O)[C@H](C)O1 [DOXORUBICIN]
Activity (HepG2): Toxic

CCC1(C)CC(=O)NC1=O (stereo unspecified) [ETHOSUXIMIDE]
Activity (Mus musculus [1]): 123.94%
Time (Mus musculus [2]): 1470 s
Activity (Mus musculus [3]): 139.06%

COC[C@@H](NC(C)=O)C(=O)NCc1ccccc1 [LACOSAMIDE]
TD50 at 0.25 h [4]: 42.5 mg/kg
Activity (Mus musculus [5]): >25 mA
Activity (Mus musculus [6]): >413.22%

O=C1NC(=O)C(c2ccccc2)(c2ccccc2)N1 [PHENYTOIN]
Activity (Mus musculus [7]): 23.31%
Activity (Mus musculus [8]): 7.46 mA
selectivity ratio [9]: 10.3
TD50 at 1 min [10]: 68.7 mg/kg
